# Source: PubChem BioAssay
# PAFAH1B3 FP inh – inhibitors of human PAFAH1B3 | Q15102 | recombinant PAFAH1B3, FP-rhodamine probe, fluorescence polarization | inhibition, % at 3.39 µM | 340,000 tested, 0.28% active | AID 492972;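 active = inhibition above the screen-wide average of all tested compounds plus 3 SD, cut at about 25% in these data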;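 note: 0% = enzyme with DMSO only and 100% = wells lacking PAFAH1B3 protein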
# ASAP1 inh – blocks human ASAP1-stimulated Arf1 GTP hydrolysis | GDP FP detection | inhibition, % at 16.5 µM | 360,000 tested, 0.19% active | AID 624377; in the data active = inhibition above about 25%;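 note: 0% = vehicle with enzyme and substrate and 100% = no enzyme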
# Target sequence (Q9ULH1 325-724 limits assumed): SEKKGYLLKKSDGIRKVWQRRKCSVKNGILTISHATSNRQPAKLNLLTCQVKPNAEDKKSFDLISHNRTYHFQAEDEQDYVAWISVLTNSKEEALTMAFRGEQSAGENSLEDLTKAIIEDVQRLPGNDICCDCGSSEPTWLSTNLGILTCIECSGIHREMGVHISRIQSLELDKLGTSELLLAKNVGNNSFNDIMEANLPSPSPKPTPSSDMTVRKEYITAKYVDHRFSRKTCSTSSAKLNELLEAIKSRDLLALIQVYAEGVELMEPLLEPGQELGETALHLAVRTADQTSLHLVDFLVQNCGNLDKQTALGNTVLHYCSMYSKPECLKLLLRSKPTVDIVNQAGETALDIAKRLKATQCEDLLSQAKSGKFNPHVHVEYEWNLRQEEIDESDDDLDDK
# PAFAH1B2 inh – blocks human PAF acetylhydrolase 1b catalytic subunit 2. P68402. recombinant PAFAH1B2, FP-rhodamine activity probe, fluorescence polarization. inhibition, % at 3.39 µM. 340,000 tested, 1.2% active. AID 492953;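 active = inhibition above the mean of all tested compounds plus 3 SD, cut at about 24% in these data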;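 note: 0% = enzyme with DMSO and 100% = wells lacking PAFAH1B2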
# Target sequence (P68402 whole entry, looked up): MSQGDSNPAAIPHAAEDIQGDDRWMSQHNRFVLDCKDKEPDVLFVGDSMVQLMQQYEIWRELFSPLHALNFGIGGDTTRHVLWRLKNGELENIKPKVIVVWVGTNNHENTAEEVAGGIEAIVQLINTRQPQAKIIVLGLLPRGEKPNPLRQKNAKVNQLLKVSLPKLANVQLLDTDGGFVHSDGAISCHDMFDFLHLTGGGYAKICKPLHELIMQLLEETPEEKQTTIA
# ARFGAP1 inh – inhibitors of rat ARFGAP1; Arfgap1-stimulated ARF1 GTP hydrolysis, GDP FP detection; inhibition, % at 16.5 µM; Q62848; 360,000 tested, 0.26% active;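 active = inhibition above a per-plate limit, mean inhibition of low control wells plus 3 SD, cut at about 25% in these data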;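 note: 0% = DMSO wells with enzyme and 100% = wells lacking Arfgap1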
#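 Assay system: purified rat His6-Arfgap1 residues 1-136 (GAP domain); Reagent: human Δ17 ARF1 bound to GTP; Dosing: 16.5 µM single point, 1.26% DMSO; Times: GTP hydrolysis reaction 2 h at 25 °C; Signal: FP, GDP Alexa 633 tracer displaced from anti-GDP antibody, 620/688 nm; Measure: % inhibition from polarization.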
# PAFAH2 FP inh – inhibitors of human PAFAH2. recombinant PAFAH2, FP-rhodamine activity probe, fluorescence polarization. 340,000 tested, 0.99% active. AID 492956. Q99487. inhibition, % at 3.39 µM;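 active = inhibition above the mean over all tested compounds plus 3 SD, cut at about 30% in these data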;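 note: inhibitors block probe labeling of enzyme so polarization drops; 0% = enzyme with DMSO and 100% = wells lacking PAFAH2 protein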
# pPAFAH FP inh – pPAFAH (human) enzyme inhibition; recombinant pPAFAH, FP-rhodamine probe fluorescence polarization; inhibition, % at 3.39 µM; 330,000 tested, 1.5% active; AID 463082;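 active = inhibition above the mean inhibition across the screen plus 3 SD, cut at about 25% in these data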;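 note: inhibitors block binding of the rhodamine activity-based probe so polarization drops; 0% = enzyme with DMSO and 100% = wells lacking pPAFAH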
# Starred values were filed as active, the others as inactive; / = no result shown. Most compounds without a hit are left out; they make up all but 2.8% or so of the library.
SMILES,PAFAH1B3 FP inh,ASAP1 inh,PAFAH1B2 inh,ARFGAP1 inh,PAFAH2 FP inh,pPAFAH FP inh
O=[N+]([O-])c1ccc(C=Nc2ccc(Cl)c([N+](=O)[O-])c2)s1,16,24,13,-5,60*,/
Cc1ccc(S(=O)(=O)N/N=C/c2c(F)cccc2Cl)cc1,3,13,-1,9,8,-5
C=CCNC(=O)CSc1ccc(Cl)cc1,0,-6,29*,9,-7,3
Cc1nn(C(=O)c2cccnc2)c(C)c1Sc1ccc(Br)cc1,6,/,28*,/,0,0
O=C(O)c1cc(-c2ccccc2Cl)n(-c2ccccc2)n1,6,-4,29*,-7,-7,4
O=C(C[C@H]1C/C=C\C[C@@H](Cc2ccc(F)cc2)C(=O)OC[C@H]2CCCN2C1=O)N[C@@H](CO)Cc1ccccc1,2,-7,35*,-2,-3,7
O=C(O)c1ccccc1/C=N/NC(=O)c1cc(-c2ccco2)nc2ccccc12,15,-3,1,5,19,32*
O=C(COC(=O)/C=C/c1ccc(OC(F)F)cc1)Nc1ccc2[nH]c(=O)[nH]c2c1,-7,-6,-4,-10,-15,3
CC1(C(=O)NS(=O)(=O)c2cccc(F)c2)CCN1C(=O)CCC1CCCC1 (stereo unspecified),/,7,/,7,/,/
COc1ccc(NC(=O)c2cccnc2)cc1,6,-2,-4,3,3,-2
CC(=O)c1ccc(NS(=O)(=O)c2ccc(CC(C)C)cc2)cc1,-1,-4,28*,5,2,17
O=C(CCC1CCCN(C(=O)c2cccc(F)c2)C1)N1CCN(c2ccccn2)CC1 (stereo unspecified),8,4,2,2,-6,25*
CC(=O)Nc1ccc(C23CC4CC(CC(C4)C2)C3)cc1,-5,-4,26*,12,17,4
O=c1oc(-c2ccco2)nc2ccccc12,5,2,-1,-2,23,-1
COc1cc(/C=N/NC(=O)c2cc3c(ccc4ccccc43)o2)cc(OC)c1O,11,4,8,-6,-9,13
COc1ccc(Br)c(Cn2c(C)c(C(=O)NCc3ccc4c(c3)OCCO4)sc2=O)c1,/,1,/,9,/,/
CCOC(=O)c1c(NC(=O)C2C3CCC(O3)C2C(=O)O)sc2c1CCCC2 (stereo unspecified),4,2,2,7,5,2
COc1ccccc1CNC(=O)Nc1nc(C(N)Cc2ccc(Cl)cc2)cs1 (stereo unspecified),/,-1,/,12,/,/
O=C(O)c1cccc(S(=O)(=O)Nc2ccc3oc(=O)sc3c2)c1,7,-6,27*,7,-4,4
CCOc1cc(/C=C/C(=O)O)ccc1OCCO,-1,6,1,3,2,3
FC(F)(F)c1cc(CCN2C(=S)NC[C@@H]2Cc2ccccc2)cc(C(F)(F)F)c1,-3,-6,-2,15,3,11
CC(=O)Nc1ccc(NC2=C(Cl)C(=O)c3ccccc3C2=O)cc1,/,7,/,1,/,/
COc1ccccc1CCNC(=O)CN1C(=O)c2ccccc2S1(=O)=O,2,4,2,6,0,1
CCOC(=O)Cc1ccc(NCc2ccc(Cl)cc2)cc1,10,0,24*,-2,0,3
O=Nc1c(O)[nH]c2ccc(Cl)c(Cl)c12,43*,3,28*,7,31*,/
SMILES,PAFAH1B3 FP inh,ASAP1 inh,PAFAH1B2 inh,ARFGAP1 inh,PAFAH2 FP inh,pPAFAH FP inh
O=S(=O)(c1ccc(Br)cc1)N1CCN(Cc2ccco2)CC1,10,4,26*,10,3,-5
O=C(OCC(=O)N1CCOCC1)c1ccc2[nH]c3c(c2c1)CCCC3,5,15,-2,6,2,-1
c1ccc(C(c2ccccc2)c2ccn[nH]2)cc1,2,7,27*,1,3,2
CC1CCN(S(=O)(=O)c2ccc(S(=O)(=O)NCC(=O)C(C)(C)C)cc2)CC1,0,9,26*,2,-2,2
COc1ccc(CCN2CC(C(=O)NCCc3ccc(C)cc3)CC2=O)cc1OC (stereo unspecified),-2,1,5,0,-10,29*
CC(Sc1ccc(Br)cc1)C(N)=O (stereo unspecified),4,-6,37*,3,6,5
COc1ccc(C(NC(=O)C2CCN(CCCOc3ccccc3)CC2)c2cccs2)cc1 (stereo unspecified),/,9,/,-5,/,/
Cn1c(CNC(=O)c2ccc(Cl)cc2)nnc1SCC(=O)Nc1sc2c(c1C#N)CCCC2,3,-6,26*,-11,-1,4
CC(Sc1ccc(Cl)cc1)C(=O)NNC(=O)c1ccccc1O (stereo unspecified),2,-12,28*,4,25,10
Cc1ccc(N(CC(=O)N/N=C/c2cc(C)n(-c3ccccc3)c2C)S(C)(=O)=O)c(C)c1,2,-5,-1,3,4,9
O=C(CCNC(=O)c1ccc(Cl)cc1)Nc1ccc(S(=O)(=O)N2CCOCC2)cc1,-4,16,3,7,4,-2
O=C(Nc1nccs1)C1CC(=O)N(CCc2ccccc2)C1 (stereo unspecified),8,-13,6,-17,-1,/
CC1(C(=O)O)CCCN(C(=O)c2ccc(F)cc2Cl)C1 (stereo unspecified),/,-4,/,-2,/,/
COc1ccc(CCNC(=O)Nc2nnc([C@H]3C[C@H](O)[C@@H](CO)O3)s2)cc1OC,/,-8,/,-10,/,/
NNC(=O)c1oc2nc(-c3ccccc3)cc(-c3ccccc3)c2c1N,16,-2,5,1,6,6
CC(C)(C)c1cc(=O)[nH]c(SCc2ccccc2Cl)n1,4,11,12,3,16,27*
Cc1ccc(NC(=O)CSc2sc3c(O)cc(=O)[nH]c3c2C#N)c(F)c1,13,-14,7,1,15,31*
CCCCCCCCOc1ccc(C2OC34CCCCC3C(C#N)(C#N)C2(C#N)C(=N)O4)cc1 (stereo unspecified),22,/,27*,/,34*,30*
Cc1ccc(S(=O)(=O)/N=C2\C=C(Nc3cccc(C(=O)O)c3)C(=O)c3ccccc32)cc1,65*,10,36*,1,51*,24
CCOC(=O)c1ccc(NC(=O)N2CCc3ccccc3C2)cc1,0,-14,4,9,1,5
O=C(Nc1ccccc1)c1cc2ccccc2o1,2,-3,3,0,0,-3
COc1ccc(CNCC(O)COc2ccc(C(C)(C)c3ccccc3)cc2)cc1 (stereo unspecified),-3,10,12,2,2,26*
